Screening results (PubChem BioAssay)
An excerpt weighted towards active compounds, which were near 3.5% of everything screened.
MrgX1 PAM: allosterically activates human MrgX1 receptor signaling. 0.63% of 310,000 active. MrgX1-HEK293, Fluo-4 calcium flux, FDSS; hits give high values. B-score at 10 µM. Q96LB2;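 active = plate-corrected calcium response at least 3 library SD above typical, normal starting fluorescence, not activating the receptor alone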;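 also: compound read alongside a low EC10 to EC30 dose of BAM8-22 agonist; peak minus trough fluorescence over baseline measured at the second addition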
Target sequence (Q96LB2 whole entry, looked up): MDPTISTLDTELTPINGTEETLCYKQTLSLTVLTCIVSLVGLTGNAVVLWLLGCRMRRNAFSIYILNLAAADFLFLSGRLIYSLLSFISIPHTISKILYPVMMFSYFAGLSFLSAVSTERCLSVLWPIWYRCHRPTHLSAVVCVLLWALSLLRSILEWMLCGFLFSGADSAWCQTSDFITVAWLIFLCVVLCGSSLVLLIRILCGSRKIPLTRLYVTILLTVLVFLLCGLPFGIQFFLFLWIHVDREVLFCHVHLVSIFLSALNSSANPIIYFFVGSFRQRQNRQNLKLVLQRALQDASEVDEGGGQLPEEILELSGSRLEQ
RGS4 pot: potentiators or activators of RGS4; 0.92% of 310,000 active; B-score at 10 µM; AID 463111; HEK293 M3R/inducible RGS4, carbachol calcium flux Fluo4; hits give low values;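 active = B-score of the integrated calcium signal more than 4 SD below the library mean, with starting fluorescence not abnormally high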;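 also: negative B-score means reduced calcium response which marks RGS4 activation or potentiation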
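System – HEK293 FlpIn-TREx cells, stable M3R, doxycycline-inducible RGS4 · Reagent – ECmax carbachol challenge · Times – compound preincubation 20 min at room temperature before agonist · Technique – Fluo4 fluorescence kinetic imaging of calcium · Measure – B score of integrated Fluo4 ratio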
RGS4 block: inhibitors of human RGS4; 0.45% of 310,000 active; B-score at 10 µM; HEK293 M3R/RGS4 inducible, Fluo-4 calcium flux; hits give high values; triggered by carbachol at its EC20;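 active = B-score, a plate-corrected calcium signal, over three deviations above library mean, with baseline fluorescence within five deviations of library mean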;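 also: RGS4 expression induced by doxycycline in cells with stable M3 receptor; B-score is computed from the integrated fluorescence ratio over baseline after carbachol; higher B-score means a larger calcium signal and so more RGS4 inhibition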
Target sequence (P49798 whole entry, looked up): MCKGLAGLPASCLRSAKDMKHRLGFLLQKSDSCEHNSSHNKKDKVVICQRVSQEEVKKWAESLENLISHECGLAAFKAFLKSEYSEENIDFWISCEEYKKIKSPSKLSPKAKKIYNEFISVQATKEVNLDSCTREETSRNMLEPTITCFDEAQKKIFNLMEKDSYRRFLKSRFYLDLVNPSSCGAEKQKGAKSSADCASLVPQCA
MrgX1 agonist: agonists of human MrgX1 receptor. Q96LB2. MrgX1-HEK293 cells, Fluo-4 calcium fluorescence, agonist mode; hits give high values. B-score at 10 µM. 0.44% of 310,000 active. AID 588627;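 active = calcium response B-score plate-corrected fluorescence ratio at least 3 library SD, with starting fluorescence B-score inside 5 SD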
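Material: MrgX1-expressing HEK293 cells; input: 15,000 cells per well; doses: test compound given as first of three sequential additions; schedule: overnight plating before 1 h dye loading; technique: Fluo-4 NW calcium-flux fluorescence, kinetic read; evaluation: baseline-normalised fluorescence change ratio, B-scored; control set: plate-wise positive and negative controls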
MrgX1 antag: human MrgX1 receptor antagonism, primary screen; Q96LB2; MRGX1-HEK293 calcium flux, Fluo-4, BAM8-22 antagonism; hits give low values; B-score at 10 µM; 1.3% of 310,000 active; AID 588676;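 active = calcium-response B-score plate-corrected more than 3 library SD below zero, starting fluorescence within 5 deviations, no agonist response on first addition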;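 also: peak minus trough fluorescence over baseline after final BAM8-22 challenge near maximal dose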
MrgX1 allo conf: human MrgX1 positive allosteric modulation, re-confirmation; shares compounds with MrgX1 PAM; MrgX1-HEK293, Fluo-4 calcium fluorescence, FDSS; activation (ratio percentage), % at 10 µM; 13% of 1,200 active;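 active = ratio at least 3 SD above the weak peptide control, stable starting fluorescence, no direct agonism earlier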;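 also: compound followed by low BAM8-22 agonist challenge near EC20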
HEK293 Ca flux: MrgX1 antagonist counter-screen hit in parental HEK293 cells; shares compounds with MrgX1 antag; Fluo-4 calcium fluorescence, FDSS; fluorescence ratio F(max-min)/F0 at 10 µM; 2% of 4,000 active; AID 624111;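 active = duplicate-averaged calcium fluorescence ratio at least three times the standard deviation of buffer wells, a nonspecific response in parental cells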
HEK293 Ca counter: counter-screen for MrgX1 allosteric activators: effect in parental HEK293 cells. 0.4% of 4,000 active. AID 624114. shares compounds with MrgX1 antag. parental HEK293 calcium flux, Fluo-4 fluorescence ratio; hits give high values. fluorescence ratio F(max-min)/F0 at 10 µM;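 active = calcium fluorescence ratio, averaged over duplicates, at least 3 SD of the buffer-well ratio, meaning a nonspecific response in receptor-free cells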;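 also: untransfected parental HEK293 lacking MrgX1 used as counterscreen for MrgX1 allosteric activators; fluorescence change taken during the second addition on a kinetic imager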
HEK293 Ca cntr2: activity in parental HEK293 cells lacking MrgX1 receptor | shares compounds with MrgX1 antag | Fluo-4 calcium fluorescence (FDSS); hits give high values | fluorescence ratio F(max-min)/F0 at 10 µM | 8.7% of 4,000 active | AID 624115;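 active = calcium fluorescence ratio at least three times the spread of buffer wells, meaning a non-specific response in parental cells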
* marks the source's active call; other numbers are inactive results; i = inactive; x = no result given.

SMILES	MrgX1 PAM	RGS4 pot	RGS4 block	MrgX1 agonist	MrgX1 antag	MrgX1 allo conf	HEK293 Ca flux	HEK293 Ca counter	HEK293 Ca cntr2
CC(C)c1ccc(C(N)=S)cc1	14.2*	i	i	i	i	i	i	i	i
Cc1nnc(NC(=O)c2ccc(S(=O)(=O)N3CCOCC3)cc2)s1	9.83*	i	i	i	i	i	i	i	i
CCCCCCCCN1[C@@H](CC(=O)OC)c2cc(F)ccc2S1(=O)=O	i	i	i	i	i	x	x	x	x
Nc1nc2ccccc2n1CCOc1ccc(Cl)cc1	6.58*	i	i	i	i	i	i	i	i
COc1cc(/C=C/C(=O)O)ccc1O	i	i	i	i	i	x	x	x	x
COC1Cc2ccccc2N(C(=O)N2CCN(CCO)CC2)c2ccccc21 (centres undefined)	16*	i	i	i	i	i	i	i	i
Cc1ccc(S(=O)(=O)c2nnn(-c3cccc(F)c3)c2N)cc1	8.85*	i	i	i	i	i	i	i	i
COc1ccc(-c2[nH]ncc2-c2ccc3c(c2)OCCO3)c(O)c1	7.96*	x	x	i	i	i	i	i	i
O=C(O)C1CC=CCC1C(=O)Nc1ccc(N2CCN(Cc3ccccc3)CC2)cc1 (centres undefined)	7.4*	i	i	i	i	i	i	i	i
CC(C)S(=O)(=O)c1cnc(N2CCOCC2)nc1N	16.3*	i	i	i	i	i	i	i	i
c1ccc(-c2nc3c(ccc4ccccc43)[nH]2)nc1	6.8*	i	i	i	i	i	i	i	i
CCOc1cc(/C=N/N=C/c2ccc(O)c(OCC)c2)ccc1O	i	i	i	i	i	x	x	x	x
O=[N+]([O-])c1cc(F)c2cccnc2c1O	i	i	i	i	i	x	x	x	x
Cc1cc(C)c2sc(NC(=O)c3ccc([N+](=O)[O-])o3)nc2c1	20.5*	i	i	i	i	i	i	i	i
Cc1ccc2nc(N3CCN(c4cccc(C)c4C)CC3)c3nnnn3c2c1	i	i	i	i	i	x	x	x	x
Cc1nn(C)c(C(=O)NC2C3CC4CC(C3)CC2C4)c1Cl (centres undefined)	12.9*	i	i	i	i	i	i	i	i
CC(C(=O)c1ccccc1)n1c(N2CCOCC2)nc2c1c(=O)n(C)c(=O)n2C (centres undefined)	i	i	i	i	i	x	x	x	x
CCOc1ccc(-c2[nH]ncc2-c2ccc(OC)c(OC)c2)c(O)c1	18.1*	x	x	i	i	i	i	i	i
CCCn1ncc(CN2CCN(Cc3ccsc3)C(CCO)C2)c1C (centres undefined)	i	i	i	i	i	x	x	x	x
CCN(CC)C(=S)SCc1csc(CC(=O)Nc2ccccc2C)n1	9.84*	i	i	i	i	i	i	i	i
OCCn1c(-c2ccc3c(c2)OCO3)csc1=Nc1ccccc1	11.6*	i	i	i	i	i	i	i	i
COC(=O)c1cccc(NC(=O)Nc2ccc(Cl)c(Cl)c2)c1	i	i	i	i	i	x	x	x	x
Nc1nc2n(n1)C(c1cccc(Cl)c1)CC(c1ccc(F)cc1)N2 (centres undefined)	9.68*	i	i	i	i	i	i	i	i
COc1ccc(-n2nnnc2S(=O)(=O)CC(=O)N2CCCCC2)cc1	i	x	x	i	i	x	x	x	x
O=[N+]([O-])c1ccc(-c2ccc(/C=N/Nc3nc(N4CCCCC4)nc(N4CCCCC4)n3)o2)cc1	x	i	i	x	x	x	x	x	x
SMILES	MrgX1 PAM	RGS4 pot	RGS4 block	MrgX1 agonist	MrgX1 antag	MrgX1 allo conf	HEK293 Ca flux	HEK293 Ca counter	HEK293 Ca cntr2
CCN(CCCNC(=O)CCNC(=O)Cn1cnc2ccccc2c1=O)c1cccc(C)c1	i	i	i	i	i	x	x	x	x
Cc1ccc(C(=O)Nn2c(O)c(C=C3N=c4ccccc4=N3)sc2=S)cc1	i	i	i	i	i	x	x	x	x
CCCCCCNc1cc2n(c(=O)n1)CCc1cc(OC)c(OC)cc1-2	i	x	x	i	i	x	x	x	x
Cc1ccc(NC(=O)CSc2nnc(C)n2CC2CCCO2)cc1 (centres undefined)	i	i	i	i	i	x	x	x	x
CC1CC(C)CN(CCCNC(=O)Cn2ncc3c(=O)oc4ccccc4c32)C1 (centres undefined)	i	i	i	i	i	x	x	x	x
COc1ccc2oc(=N)c(C(=O)Nc3ccc(C)cc3)cc2c1	i	i	i	i	i	x	x	x	x
CC(C)Cc1ccc(C(C)C(=O)Nc2ncccn2)cc1 (centres undefined)	i	i	i	i	i	x	x	x	x
O=C(C1CCCO1)N1CCN(S(=O)(=O)c2ccc(Cl)cc2)CC1 (centres undefined)	15.2*	i	i	i	i	i	i	i	i
Cc1ccc(CN2C3CCCC2CC(NC(=O)c2ccc(F)cc2)C3)cc1 (centres undefined)	i	i	i	i	i	x	x	x	x
COc1ccc([C@@H]2CC(=O)c3c(O)cc(O)cc3O2)cc1O	i	x	x	i	i	x	x	x	x
COc1ccccc1Oc1ncnc2c1oc1ccccc12	15.3*	i	i	i	i	32.8%*	i	i	i
O=c1oc(-c2ccccc2)nc2sc3c(c12)CCCC3	13*	i	i	i	i	i	i	i	i
CCNc1nc2[nH]c(=O)c3c(c2s1)OC(N)=C(C#N)C3c1ccc(C)cc1 (centres undefined)	15.9*	i	i	i	i	i	i	i	51.4*
CN(C)CCCN(C(=O)C1=COCCO1)c1nc2ccc(Br)cc2s1	i	i	i	i	i	x	x	x	x
